Source: PubChem (several laboratories)
The list is not random: actives were taken first. Their share in the collection is about 1.7%.
RanGTP-Impb inh: inhibitors of RanGTP-importin-beta interaction, primary screen, biochemical, FRET, CFP-Ran, YFP-importin-beta, homogeneous; AID 2216; cell-free CFP-Ran/YFP-importin-beta FRET ratio; inhibition, % (no concentration beside the values); hit rate 1.1% among 300,000;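 active = more than half of the replicate wells show a fall in the fluorescence ratio signal beyond about 16%, limit read from the data, passing the limit was not always enough; inconclusive = exactly half of the replicate wells pass the set limit; inactive = fewer than half of replicates pass the limit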;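 also: 0% = DMSO wells and 100% = Ran loaded with GDP instead of GTP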
Hck-Nef inh: blocks Nef-activated human Hck kinase. Recombinant Hck-YEEI plus Nef, Z-Lyte FRET kinase assay. inhibition, % at 20 µM. hit rate 0.68% among 220,000. AID 463187;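 active = Hck-Nef kinase inhibition above about 50%, limit read from the data; inactive = inhibition below that limit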;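 also: 0% = DMSO with Hck plus Nef and 100% = Hck alone without Nef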
Target sequence (P08631 whole entry, looked up): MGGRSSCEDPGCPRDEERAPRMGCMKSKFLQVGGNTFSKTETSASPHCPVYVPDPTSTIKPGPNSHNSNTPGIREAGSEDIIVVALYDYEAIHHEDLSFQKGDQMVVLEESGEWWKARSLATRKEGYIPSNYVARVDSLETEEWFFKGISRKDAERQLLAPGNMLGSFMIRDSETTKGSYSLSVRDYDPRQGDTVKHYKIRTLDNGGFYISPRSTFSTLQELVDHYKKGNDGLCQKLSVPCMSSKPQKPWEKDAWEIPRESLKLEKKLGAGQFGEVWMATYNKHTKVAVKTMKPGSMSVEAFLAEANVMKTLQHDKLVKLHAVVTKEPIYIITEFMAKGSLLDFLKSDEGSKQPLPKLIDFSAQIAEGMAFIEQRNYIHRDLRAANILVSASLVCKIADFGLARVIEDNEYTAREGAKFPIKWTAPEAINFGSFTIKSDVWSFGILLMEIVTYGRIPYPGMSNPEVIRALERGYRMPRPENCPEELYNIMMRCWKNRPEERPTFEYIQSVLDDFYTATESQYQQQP
Runt-SMMHC FRET: Runt domain-CBFb-SMMHC interaction inhibition | AID 1434 | inhibition, % at 20 µM | hit rate 0.74% among 220,000 | Cerulean-Runt/Venus-CBFb-SMMHC FRET ratio 530/480, 1 h | Q01196+Q13951;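 active = mean inhibition across duplicate retests at 20 µM reaching about 50%, limit read from the data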;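 also: 0% = DMSO wells and 100% = wells with excess untagged CBFb-SMMHC; inhibitors lower the FRET ratio by blocking Runt binding to CBFb-SMMHC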
Runt-CBFb FRET: Runt domain-CBFb interaction inhibition | Q01196+Q13951 | Cerulean-Runt/Venus-CBFb FRET ratio 530/480, 1 h | inhibition, % at 20 µM | hit rate 0.46% among 220,000;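 active = inhibition over about 50% at 20 µM in the single-dose screen, limit read from the data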;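 also: 0% = DMSO wells and 100% = excess unlabeled CBFb competitor control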
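Schedule: protein complex preformed 1 h, compound exposure 1 h, room temperature, dark; test system: Cerulean-labeled Runt domain protein; amount: 100 nM per protein; buffer or medium: Tris 50 mM pH 7.5, KCl, K2SO4, 0.01% BSA; read-out: loss of energy transfer signal; detection: FRET fluorescence; controls: 5 µM unlabeled CBFb as full-inhibition high control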
Hck-Nef confirm: confirmation of Hck-Nef kinase inhibitors; shares compounds with Hck-Nef inh; calls only at 10 µM; Recombinant Hck-YEEI:Nef, Z-Lyte FRET kinase assay; hit rate 28% among 1,300;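 active = average inhibition of at least 50%, with Z-scores no higher than 3 in both the phospho-tyrosine peptide and fluorescence counterscreens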
An asterisk follows results filed as active; i = inactive; u = inconclusive; x = not tested or not shown; + = active, no number.

SMILES	RanGTP-Impb inh	Hck-Nef inh	Runt-SMMHC FRET	Runt-CBFb FRET	Hck-Nef confirm
COC(CNC(=O)c1ccc2nc(-c3ccccc3)c(-c3ccccc3)nc2c1)OC	-2	9	-6	-2	x
Cc1cc(C)n(-c2ccc(C)c(Cl)c2)n1	2	4	3	-2	x
Cc1cccc(N2C(=O)C3C4C=CC(CC4)C3C2=O)c1 (centres undefined)	-4	x	x	x	x
Cc1ccc2sc(C)[n+](CCCS(=O)(=O)[O-])c2c1	2	-3	36	45	x
COc1cccc(/C=C2\Oc3cc(OCC(=O)N4CCCC4)ccc3C2=O)c1OC	-3	x	x	x	x
Cc1csc(CNC(=O)c2cc(COc3c(C)cccc3C)on2)n1	-2	x	x	x	x
CCOC(=O)c1ccc2c(c1)C1C=CCC1C(C(=O)O)N2 (centres undefined)	x	59*	1	3	+
O=c1oc2ccccc2cc1-c1csc(Cc2nc(-c3ccc(Cl)cc3)cs2)n1	5	2	-16	-2	x
Cc1n[nH]c(C)c1Sc1ccccc1N=Cc1cc(Cl)cc([N+](=O)[O-])c1O	-2	-9	-2	3	x
O=C(Nc1ccc(N2CCCC2)cc1)C(c1ccccc1)c1ccccc1	-4	59*	6	3	i
Cc1[nH]c2ccccc2c1C(=O)CSc1nc2ncc(Cl)cc2[nH]1	-4	72*	-10	-3	+
CCOC(=O)c1cc2c(=O)n3cccc(C)c3nc2n(CC(C)C)c1=NC(=O)c1ccco1	164*	+	88*	10	i
N=c1c(C(=O)NC2CCCCC2)cc2c(=O)n3ccccc3nc2n1Cc1cccnc1	+	x	x	x	x
CCOC(=O)c1c(C(=O)OCC)c(C)n(CCc2ccc(OC)c(OC)c2)c1C	10	-10	4	-1	x
COc1ccc(N=C2NC(=O)/C(=C\c3ccco3)S2)cc1	-4	61*	-20	-1	i
Oc1c(/C=C/C=C/C=Nc2ccccc2)sc(=S)n1Cc1ccccc1	0	50*	-6	17	i
CC(=O)OCC1=C(C(=O)O)N2C(=O)C(NC(=O)c3ccc(COc4ccc(Cl)cc4)o3)C2SC1 (centres undefined)	-1	64*	-2	7	i
Cc1ccc(NC(=O)Cn2c(O)c(N=NC(=O)c3cc([N+](=O)[O-])ccc3O)c3ccccc32)cc1	-1	68*	-21	-11	+
CCNC(=O)N1CCC(n2nccc2NC(=O)CCCc2ccccc2)CC1	-4	x	x	x	x
CN1CCN(C(=O)c2cc([N+](=O)[O-])cc([N+](=O)[O-])c2)CC1	3	x	x	x	x
CCOC(=O)c1cc2c(ccn2C)n1CC(=O)N1CCCC(C)C1 (centres undefined)	24*	1	-15	23	x
Cc1nc(SCC(=O)Nc2ccc3c(c2)OCCO3)c2oc3ccccc3c2n1	5	81*	-5	-1	i
O=C(Nc1ccc(C(=O)N2CCN(c3ccccc3)CC2)cc1)C1=CSCCO1	-5	x	x	x	x
CCn1c(SCC(=O)NC2CCCCC2)nnc1C(C)NC(=O)c1ccccc1F (centres undefined)	4	x	x	x	x
O=C(CC1SC(=NCC2CCCO2)NC1=O)Nc1cccc2ccccc12 (centres undefined)	-2	3	0	81*	x
SMILES	RanGTP-Impb inh	Hck-Nef inh	Runt-SMMHC FRET	Runt-CBFb FRET	Hck-Nef confirm
Cc1ccccc1Cn1c(=O)n(C)c(=O)c2sccc21	2	x	x	x	x
CCOc1ccc2nc(N3CCCC(C(=O)NCC4CCCO4)C3)sc2c1 (centres undefined)	0	-15	1	2	x
COc1ccc(/C=C2\SC(=S)N(CC(=O)OCC(=O)Nc3ccc([N+](=O)[O-])cc3OC)C2=O)cc1	x	24	-55	-29	x
Cc1ccc(-c2nc3ccccc3s2)cc1NC(=O)c1cc(-n2cnnc2)ccc1Cl	-1	91*	-4	x	i
CCCCn1c(NS(=O)(=O)c2ccc(C)cc2)c(S(=O)(=O)c2ccccc2)c2nc3ccccc3nc21	14	97*	39	3	i
Cc1[nH]c(C)c(S(=O)(=O)NCc2ccc(OC(C)C)cc2)c1C(=O)N1CCCC1	4	x	x	x	x
COC(=O)c1cc2c(=O)n3ccccc3nc2n(Cc2cccnc2)c1=N	0	47	x	x	x
CC(=O)N1CCc2c(sc(NC(=O)c3ccc([N+](=O)[O-])o3)c2C#N)C1	-2	7	-8	2	x
CC(C)(C)n1nc(-c2ccc(F)cc2)c2c(N)ncnc21	u	109*	-68	2	+
CCOC(=O)c1cc2c(=O)n3cccc(C)c3nc2n(CC2CCCO2)c1=NC(C)=O (centres undefined)	22*	74*	x	x	i
CCN1CCCc2cc(CN(CCN3CCOCC3)C(=S)Nc3ccccc3C)ccc21	-2	57*	-2	0	i
Cc1cc(C)c2c(N)c(C(=O)c3ccc(Cl)cc3Cl)sc2n1	4	2	-14	6	x
N#C/C(=C(/O)COC(=O)Cc1c[nH]c2ccccc12)c1nc2ccccc2[nH]1	1	60*	13	6	+
O=C1C2C3CCC(O3)C2C(=O)N1c1cccc(O)c1 (centres undefined)	33*	x	x	x	x
CCCCC(CC)Cn1c2nc3ccccc3nc2c2c(=N)oc(C)nc21 (centres undefined)	-1	57*	-5	-2	i
N=c1sccn1CC(=O)NCc1ccc(Cl)cc1Cl	3	16	-2	1	x
O=C(O)CCC(=O)NNc1ncnc2ccccc12	2	52*	-7	3	i
CCn1c(=S)[nH]c2scc(-c3cccs3)c2c1=O	u	15	5	6	x
CCc1nc(SCC(=O)Nc2ccc3c(c2)OCCO3)c2oc3ccccc3c2n1	2	88*	-10	-4	i
CC(C)CNC(=O)c1c(N)n(/N=C/c2ccccn2)c2nc3ccccc3nc12	8	51*	-1	-1	i
CC(=O)N1c2ccccc2Nc2ccccc21	0	8	3	-1	x
COc1ccc(Cl)cc1C(=O)Nc1ccccc1N1CCCCC1	1	x	x	x	x
CCN(CC(=O)Nc1c(F)cccc1F)C(=O)c1cc(C)oc1C	0	x	x	x	x
O=C(Nc1ccccc1)Nc1snnc1C(=O)Nc1cccc(O)c1	5	60*	-11	-1	+
Cc1ccc(C(=O)/C=C/NCc2ccc(F)cc2)cc1	31*	5	-1	2	x
CCC(=O)OC1(C)C(=O)C2=COC(c3ccc(OC)cc3)=CC2=C(Br)C1=O (centres undefined)	-29	81*	-46	13	i
O=C(O)c1ccccc1/C=N/NC(=O)c1cc(-c2ccco2)nc2ccccc12	-7	71*	19	14	+
